These results are taken from ChEMBL document CHEMBL2203189, “Synthesis and pharmacology of 1-alkyl-3-(1-naphthoyl)indoles: steric and electronic effects of 4- and 8-halogenated naphthoyl substituents” (Bioorg Med Chem, 2012).

The source made the active and inactive calls. No cut-off for these calls is given here.

Assay [1] deals with Mus musculus. Put plainly: Locomotor activity in Harlan ICR mouse assessed as inhibition of activity level at 86 umol/kg, iv from 5 to 15 mins by spontaneous locomotor activity test relative to vehicle treated control. It is filed as functional. The procedure, abridged:
(§1)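 Male ICR mice, n = 6 per dose, single probe dose iv in emulphor–ethanol–saline 1:1:18. Photocell beam interruptions recorded over 10 min, at 5–15 min after dosing. Result given as % inhibition relative to the vehicle group.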

Assay [2] deals with Mus musculus. Put plainly: Hypothermic activity in Harlan ICR mouse assessed as change in rectal temperature at 86 umol/kg, iv at 30 mins. It is filed as functional, organism-based. The procedure, abridged: (§2)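 Male ICR mice, n = 6 per dose. Single probe dose iv in emulphor–ethanol–saline 1:1:18. Rectal temperature taken with a thermistor probe at 25 mm depth before dosing and at 30 min. Result given as change from pre-injection value (°C).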

Another assay addresses Cannabinoid receptor 2 (Homo sapiens, UniProt P34972). Put plainly: Displacement of [3H]CP55940 from human CB2 receptor expressed in CHO cells after 1 hr by liquid scintillation spectrophotometry. It is filed as cell-based. The procedure, abridged:
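Membranes (50 µg) from CHO cells stably expressing human CB2, cultured in DMEM/10% fetal calf serum. Incubated with 0.5 nM [3H]CP55,940 and test compound at 1 nM–10 µM with BSA (5 mg/mL), 1 h at 30 °C. Nonspecific binding defined with excess unlabelled CP55,940. GF/B filtration, then scintillation counting.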

Assay [3] has as its system Mus musculus. Put plainly: Antinociceptive activity in Harlan ICR mouse assessed as latency to heat-induced tail flicking at 86 umol/kg, iv at 20 mins relative to control. It is filed as functional.
A further assay is filed under the species Homo sapiens. Nature of the assay: Selectivity ratio of Ki for human CB1 receptor to Ki for human CB2 receptor.
Assay [4] has as its target T1, Cannabinoid receptor 1 (Homo sapiens, UniProt P21554). Nature of the assay: Displacement of [3H]CP55940 from human CB1 receptor expressed in HEK293 cells after 1 hr by liquid scintillation spectrophotometry. It is filed as cell-based. The procedure, abridged: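 Membranes (50 µg) from HEK-293 cells stably expressing human CB1, cultured in DMEM/10% FBS. Incubated with 0.5 nM [3H]CP55,940 and test compound at 1 nM–10 µM in buffer with BSA (5 mg/mL), 1 h at 30 °C. Nonspecific binding defined with excess unlabelled CP55,940. Filtered through GF/B, then scintillation counting.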
Background: Displacement assays read how much labelled ligand stays bound in the presence of the test substance.

The subject of assay [5] is Mus musculus. Nature of the assay: Induction of catalepsy in iv dosed Harlan ICR mouse at 40 mins measured for 5 mins by ring immobility test. It is filed as functional.
The subject of assay [6] is Mus musculus. Put plainly: Antinociceptive activity in Harlan ICR mouse assessed as latency to heat-induced tail flicking at 91 umol/kg, iv at 20 mins relative to control. It is filed as functional.
For assay [7], the system named is Mus musculus. Nature of the assay: Hypothermic activity in Harlan ICR mouse assessed as change in rectal temperature at 91 umol/kg, iv at 30 mins. It is filed as functional. The procedure, abridged:
as §2

Assay [8] concerns Mus musculus. Put plainly: Locomotor activity in Harlan ICR mouse assessed as inhibition of activity level at 91 umol/kg, iv from 5 to 15 mins by spontaneous locomotor activity test relative to vehicle treated control. It is filed as functional. Summed up: as §1
The test system of assay [9] is Mus musculus. Put plainly: Locomotor activity in Harlan ICR mouse assessed as inhibition of activity level at 27 umol/kg, iv from 5 to 15 mins by spontaneous locomotor activity test relative to vehicle treated control. It is filed as functional. The procedure, abridged: as §1
Assay [10] deals with Mus musculus. Nature of the assay: Antinociceptive activity in Harlan ICR mouse assessed as latency to heat-induced tail flicking at 27 umol/kg, iv at 20 mins relative to control. It is filed as functional.
The subject of assay [11] is Mus musculus. Nature of the assay: Hypothermic activity in Harlan ICR mouse assessed as change in rectal temperature at 27 umol/kg, iv at 30 mins. It is filed as functional. Summed up:
as §2

The subject of assay [12] is Mus musculus. Nature of the assay: Induction of catalepsy in Harlan ICR mouse at […], iv at 40 mins measured for 5 mins by ring immobility test. It is filed as functional.
In assay [13] the test system is Mus musculus. Nature of the assay: Hypothermic activity in Harlan ICR mouse assessed as change in rectal temperature at […], iv at 30 mins. It is filed as functional.
The test system of assay [14] is Mus musculus. Put plainly: Locomotor activity in Harlan ICR mouse assessed as inhibition of activity level at […], iv from 5 to 15 mins by spontaneous locomotor activity test relative to vehicle treated control. It is filed as functional.
In assay [15] the test system is Mus musculus. Put plainly: Antinociceptive activity in Harlan ICR mouse assessed as latency to heat-induced tail flicking at […], iv at 20 mins relative to control. It is filed as functional.
Assay [16] concerns the target T1, Cannabinoid receptor 1. Nature of the assay: Activation of human CB1 receptor expressed in HEK293 cells assessed as [35S]GTPgamma binding after 90 mins by liquid scintillation spectrophotometry. It is filed as functional, cell-based. Summed up:
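Membranes from HEK-293 cells stably expressing human CB1, pelleted at 50,000g and taken up in Tris-HCl pH 7.4 with MgCl2, EGTA and NaCl. 10 µg protein with BSA, 20 µM GDP, 0.1 nM [35S]GTPγS and graded test concentrations, 90 min at 30 °C. 2 µM CP55,940 run as internal standard; basal without agonist, nonspecific with 10 µM GTPγS. Filtration, then scintillation counting.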

T1 sequence (P21554 whole entry): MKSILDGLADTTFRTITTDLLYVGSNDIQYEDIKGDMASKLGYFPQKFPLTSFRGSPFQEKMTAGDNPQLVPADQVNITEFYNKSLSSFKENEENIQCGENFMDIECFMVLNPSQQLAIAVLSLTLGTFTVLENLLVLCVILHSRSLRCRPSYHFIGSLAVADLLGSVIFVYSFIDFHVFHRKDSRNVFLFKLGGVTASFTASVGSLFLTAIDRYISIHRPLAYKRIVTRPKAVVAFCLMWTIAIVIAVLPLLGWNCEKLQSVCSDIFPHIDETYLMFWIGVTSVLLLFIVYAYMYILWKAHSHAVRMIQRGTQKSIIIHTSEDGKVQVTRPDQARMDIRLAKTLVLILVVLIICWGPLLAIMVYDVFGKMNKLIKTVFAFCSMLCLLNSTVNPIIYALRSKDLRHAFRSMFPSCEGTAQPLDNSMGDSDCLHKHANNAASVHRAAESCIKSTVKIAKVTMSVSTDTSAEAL
Chain of Cannabinoid receptor 2 (P34972 whole entry): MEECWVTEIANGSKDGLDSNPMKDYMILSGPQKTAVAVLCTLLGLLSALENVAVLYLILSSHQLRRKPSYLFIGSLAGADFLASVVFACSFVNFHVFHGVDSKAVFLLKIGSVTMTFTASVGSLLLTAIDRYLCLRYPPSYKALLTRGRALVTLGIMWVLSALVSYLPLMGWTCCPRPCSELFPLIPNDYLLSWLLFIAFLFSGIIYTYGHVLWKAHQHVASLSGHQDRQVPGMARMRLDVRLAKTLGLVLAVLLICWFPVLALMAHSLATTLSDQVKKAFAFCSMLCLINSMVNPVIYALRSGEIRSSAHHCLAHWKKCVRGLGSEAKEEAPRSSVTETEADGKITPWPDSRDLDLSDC

By inhibition in vivo is commonly meant the drop in the measured response relative to a control, in per cent. Usually Ki stands for a measure of affinity in units of concentration, obtained from inhibition or displacement. Lower therefore signals tighter binding. For the compound `CCCn1cc(C(=O)c2cccc3cccc(Cl)c23)c2ccccc21`, the inhibition in vivo at 86 µmol/kg in the assay on Mus musculus [1] came out at 68%. The result in the assay on Mus musculus [2] was inactive. In addition, the inhibitory constant (Ki) was 134 nM on Cannabinoid receptor 2 and 642 nM on Cannabinoid receptor 1 [4]. The Activity in the assay with Mus musculus [3] is recorded as 72%. Further, the Ratio Ki in the assay filed under Homo sapiens is 4.8.

For `CCCn1cc(C(=O)c2ccc(F)c3ccccc23)c2ccccc21`, in the assay with Mus musculus [5], the result was inactive. In addition, the Activity with Mus musculus [6] is on record as 59%; with Mus musculus [7] it was -3.3%. Further, the Ki on Cannabinoid receptor 2 turned out to be 33 nM; at Cannabinoid receptor 1 [4], 240 nM. The Ratio Ki in the assay listed under Homo sapiens was found to be 7. Moreover, the inhibition in vivo at 91 µmol/kg in the assay with Mus musculus [8] turned out to be 67%.

In the case of `CCCCCn1cc(C(=O)c2ccc(Cl)c3ccccc23)c2ccccc21`, the inhibition in vivo at 27 µmol/kg in the assay on Mus musculus [9] came out at 82%. The results for the Ki at Cannabinoid receptor 2 and at Cannabinoid receptor 1 [4] were 2.8 nM and 2.3 nM, respectively. Moreover, the Activity in the assay on Mus musculus [10] is 90%; with Mus musculus [11], -4.9%. Also, the Ratio Ki in the assay listed under Homo sapiens was 0.8.

Take `CCCn1cc(C(=O)c2ccc(I)c3ccccc23)c2ccccc21`: the figures for the Activity with Mus musculus [12], in the assay with Mus musculus [13] and in the assay with Mus musculus [15] were 2%, -1.7% and 26%, respectively. Moreover, the inhibition in vivo at […] in the assay on Mus musculus [14] is 10%. Also, the inhibition constant Ki at Cannabinoid receptor 2 was determined as 6.6 nM; on Cannabinoid receptor 1 [4], 140 nM. The Ratio Ki in the assay filed under Homo sapiens is 21.

For the compound `C=C1CC[C@@H]2[C@@H](C1)c1ccc(C(C)(C)CCCCCC)cc1OC2(C)C`, at Cannabinoid receptor 1 [16], the result was inactive.
